Test [1] has as its target T1, c-Myc/Max (Homo sapiens, UniProt P01106+P61244). Description: Disruption of human recombinant c-Myc-Max(S)/DNA (unknown origin) binding assessed as complex level at 100 uM by electrophoretic mobility shift assay relative to control. Type of test: protein-complex assay. The procedure, abridged: (§1)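 Recombinant c-Myc 353–437 bHLH-ZIP with full-length Max(S), or Max(L) alone, from E. coli (His₆ removed by TEV), each 30 nM, with 30 nM HEX-labelled double-stranded oligonucleotide bearing a c-Myc site; buffer 1× PBS pH 7.3, 1 mM EDTA, 0.1% NP40, 5% glycerol, 1 mM DTT, 400 µg/mL BSA; complex level relative to DMSO control; three independent EMSAs.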
Background: In EMSA bound probe runs differently from free probe, usually more slowly.

For test [2], the target named is T1, c-Myc/Max. Description: Disruption of human recombinant c-Myc-Max/DNA (unknown origin) binding assessed as complex level by electrophoretic mobility shift assay relative to control. Type of test: protein-complex assay. An outline of the steps:
as §1

A further test relates to Daudi. Description: Antiproliferative activity against c-Myc-overexpressing human Daudi cells after 3 days by MTT assay. Type of test: functional, cell-based. The conditions noted are these: 72 h. An outline of the steps: (§2)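 Cells at >90% viability seeded at 2×10³ cells/well in fresh growth medium with 10-point serial dilutions of compound; 3-day incubation; viability by MTT, relative to untreated cells; each point in at least triplicate; IC50 from dose–response. HO15.19-wt-Myc are myc−/− rat fibroblasts with c-Myc restored by stable retroviral transduction.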

Test [3] can be described thus: Antiproliferative activity against c-Myc-overexpressing human HL60 cells after 3 days by MTT assay. The conditions noted are these: HL-60, 72 h. It counts as functional, cell-based. An outline of the steps: as §2
On the technique in general: Tetrazolium assays rely on reduction of a dye to a coloured formazan, in cell work by metabolically active cells.

Test [4] in a line: Cell cycle arrest in human HL60 cells assessed as accumulation at G0/G1 phase at 40 uM after 24 hrs by propidium iodide staining-based flow cytometric analysis (reference value: 39%). The note with it: HL-60. It counts as functional. (A flow cytometer gives signals particle by particle.)
A short description of test [5]: Cell cycle arrest in human HL60 cells assessed as accumulation at S phase at 40 uM after 24 hrs by propidium iodide staining-based flow cytometric analysis (reference value: 49%). Type of test: functional. The conditions noted are these: HL-60.
The nature of test [6]: Cell cycle arrest in human HL60 cells assessed as accumulation at G0/G1 phase at 20 uM after 24 hrs by propidium iodide staining-based flow cytometric analysis (reference value: 39%). The conditions noted are these: HL-60. Type of test: functional.
Test [7] is described as follows: Cell cycle arrest in human HL60 cells assessed as accumulation at G2/M phase at 20 uM after 24 hrs by propidium iodide staining-based flow cytometric analysis (reference value: 11.2%). Type of test: functional. The conditions noted are these: HL-60.
A short description of test [8]: Cell cycle arrest in human HL60 cells assessed as accumulation at G2/M phase at 40 uM after 24 hrs by propidium iodide staining-based flow cytometric analysis (reference value: 11.2%). Type of test: functional. The note with it: HL-60.
Test [9] in a line: Cell cycle arrest in human HL60 cells assessed as accumulation at S phase at 20 uM after 24 hrs by propidium iodide staining-based flow cytometric analysis (reference value: 49%). The note with it: HL-60. It counts as functional.
Test [10] deals with T1, c-Myc/Max. Description: Induction of dissociation of […]-Max in human HL60 cells at 40 to 72 uM after 6 hrs by Co-immunoprecipitation (Co-IP) assay. It counts as cell-based. The conditions noted are these: HL-60. An outline of the steps:
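About 5×10⁶ HL60 cells exposed 6 h to compound or DMSO; lysed in IP buffer; 300 µg cleared lysate immunoprecipitated overnight at 4 °C with anti-Max (1:200) and protein G-Sepharose; 10% SDS-PAGE, immunoblot with anti-c-Myc 9E10 (1:1000); input lysate kept for comparison.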

pIC50: −log10 of the molar value. Activity calls are given as the source filed them. No cut-off for these calls is given here.

Broadly, the pIC50 is the negative decadic logarithm of the IC50, by convention in mol/L.

T1 sequence (P01106 whole entry): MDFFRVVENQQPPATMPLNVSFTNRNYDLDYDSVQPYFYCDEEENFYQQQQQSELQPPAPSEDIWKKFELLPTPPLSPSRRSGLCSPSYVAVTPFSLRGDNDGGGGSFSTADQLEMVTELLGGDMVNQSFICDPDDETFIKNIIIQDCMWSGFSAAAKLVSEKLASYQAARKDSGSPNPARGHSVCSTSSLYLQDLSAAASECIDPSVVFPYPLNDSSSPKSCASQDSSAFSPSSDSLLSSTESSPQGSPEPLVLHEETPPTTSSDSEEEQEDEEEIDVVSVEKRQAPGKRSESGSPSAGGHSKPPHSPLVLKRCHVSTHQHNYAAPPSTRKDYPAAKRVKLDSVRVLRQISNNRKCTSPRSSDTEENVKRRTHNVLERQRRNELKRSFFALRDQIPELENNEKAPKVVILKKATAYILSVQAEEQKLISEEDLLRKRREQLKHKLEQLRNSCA
T1 sequence (P61244 whole entry): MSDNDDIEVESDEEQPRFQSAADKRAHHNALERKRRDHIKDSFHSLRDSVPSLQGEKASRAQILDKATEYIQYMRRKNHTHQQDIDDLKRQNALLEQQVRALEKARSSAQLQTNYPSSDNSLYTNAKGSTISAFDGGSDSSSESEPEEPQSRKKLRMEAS

Take `CC(C)COc1cc(C(=O)O)ccc1NC(=O)c1ccc([N+](=O)[O-])cc1OCC(C)C`: the Activity on c-Myc/Max [1] stood at 120%. Take `COC(=O)c1ccc(NC(=O)c2ccc([N+](=O)[O-])c(OCc3cccc4ccccc34)c2)c(OC2Cc3ccccc3C2)c1`: at c-Myc/Max [1], the Activity was 117%. On to `CC(C)COc1cc(C(=O)Nc2ccc(C(=O)O)cc2OCc2ccccc2)ccc1[N+](=O)[O-]`, for which the Activity at c-Myc/Max [1] came to 104%.

With `COC(=O)c1ccc(NC(=O)c2ccc([N+](=O)[O-])c(OC3Cc4ccccc4C3)c2)c(OC2Cc3ccccc3C2)c1`, the Activity on c-Myc/Max [1] came to 100%. As for `CC(C)COc1cccc(C(=O)Nc2ccc(C(=O)O)cc2OCC(C)C)c1`, at c-Myc/Max [1], the Activity turned out to be 97%. On to `CC(C)COc1cc(NC(=O)c2ccc([N+](=O)[O-])c(OCC(C)C)c2)ccc1C(=O)O`, for which the Activity on c-Myc/Max [1] came to 80%.

With `CC(C)Oc1cc(C(=O)O)ccc1NC(=O)c1ccc([N+](=O)[O-])c(OC(C)C)c1`, the Activity at c-Myc/Max [1] was 47%. As to `CC(C)COc1cc(C(=O)O)ccc1NC(=O)c1ccc([N+](=O)[O-])c(OCc2ccccn2)c1`, the Activity on c-Myc/Max [1] was determined as 100%. Regarding `COC(=O)c1ccc(NC(=O)c2ccc([N+](=O)[O-])c(OCc3ccccc3)c2)c(OC2Cc3ccccc3C2)c1`, the Activity on c-Myc/Max [1] was found to be 112%. Same read-out and setting: in the case of `O=C(O)c1ccc(NC(=O)c2ccc([N+](=O)[O-])cc2)cc1` it was 87%. Still for that read-out and setting: in the case of `CC(C)COc1cc(C(=O)Nc2ccc(C(=O)O)cc2OCc2cccnc2)ccc1[N+](=O)[O-]` it was 75%; in that of `COC(=O)c1ccc(NC(=O)c2ccc([N+](=O)[O-])c(OCc3ccccc3)c2)c(OCc2ccccc2)c1`, 85%.

Consider `CC(C)COc1cc(C(=O)O)ccc1NC(=O)c1ccc([N+](=O)[O-])c(OCC(C)C)n1`, for which the negative logarithm of the IC50 (pIC50) at c-Myc/Max [2] is 4.36; in the test with Daudi, 4.95; in [3] it was 4.67. On c-Myc/Max [1], the Activity stood at 0%. With `CC(C)COc1cc(C(=O)O)ccc1NC(=O)c1ccc([N+](=O)[O-])cc1`, the Activity on c-Myc/Max [1] was 90%. For the molecule `CCOC(=O)C(=O)Nc1ccc(C(=O)Nc2ccc(C(=O)O)cc2OCC(C)C)cc1OCC(C)C`, the pIC50 at c-Myc/Max [2] is 5.25; with Daudi, less than 4.30; in test [3], less than 4.30. Further, the Activity at c-Myc/Max [1] was 0%. For the molecule `COC(=O)c1ccc(NC(=O)c2ccc([N+](=O)[O-])c(OC3Cc4ccccc4C3)c2)c(OCc2ccccc2)c1`, the Activity on c-Myc/Max [1] worked out at 78%. Same read-out and setting: under `CC(C)COc1cc(C(=O)Nc2ccc(C(=O)O)cc2OCc2ccccn2)ccc1[N+](=O)[O-]` stands 116%. Turning to `CCc1ccc(/C=C2\SC(=S)NC2=O)cc1`, the Activity was determined as 59.3% in [4]; 35% in test [5]; 48% in test [6]; 10% in [7]; 5.6% in [8]; 42% in test [9]. Also, the outcome on c-Myc/Max [10] was inactive. In the case of `COC(=O)c1ccc(NC(=O)c2ccc([N+](=O)[O-])c(OC(C)C)c2)c(OC2Cc3ccccc3C2)c1`, the Activity on c-Myc/Max [1] was determined as 109%. In the case of `CC(C)COc1cc(NC(=O)c2ccc([N+](=O)[O-])cc2OCC(C)C)ccc1C(=O)O`, the Activity on c-Myc/Max [1] came to 96%. On the same count and under the same terms, under `COC(=O)c1ccc(NC(=O)c2ccc([N+](=O)[O-])c(OCc3cccc4ccccc34)c2)c(OCC(C)C)c1` stands 109%; under `COC(=O)c1ccc(NC(=O)c2ccc([N+](=O)[O-])c(OC(C)C)c2)c(OCC(C)C)c1`, 70%; under `CC(C)COc1nc(C(=O)Nc2ccc(C(=O)O)nc2OCC(C)C)ccc1N`, 79%. As to `CC(C)COc1cc(C(=O)Nc2ccc(C(=O)O)cc2OCc2ccncc2)ccc1[N+](=O)[O-]`, the Activity on c-Myc/Max [1] is 87%. Take `CC(C)COc1cc(C(=O)O)ccc1NC(=O)c1ccc(N)c(OC2Cc3ccccc3C2)c1`: the Activity at c-Myc/Max [1] was 87%. As for `CC(C)COc1cc(C(=O)N(CC(=O)O)CC(=O)O)ccc1NC(=O)c1ccc([N+](=O)[O-])c(OCC(C)C)c1`, at c-Myc/Max [1], the Activity came to 99%. For the molecule `CC(C)COc1cc(C(=O)O)ccc1NC(=O)c1ccc([N+](=O)[O-])c(OCC(C)C)c1`, the pIC50 on c-Myc/Max [2] was 4.69; in the test with Daudi, 4.64; in test [3], 4.40. Moreover, on c-Myc/Max [1], the Activity amounted to 0%. As to `CC(C)COc1cc(C(=O)Nc2ccc(C(=O)O)cc2)ccc1[N+](=O)[O-]`, the Activity at c-Myc/Max [1] was determined as 81%. Same read-out and setting: in the case of `CC(C)COc1cc(C(=O)NCC(=O)O)ccc1NC(=O)c1ccc([N+](=O)[O-])c(OCC(C)C)c1` it was 107%; in that of `CC(C)COc1cc(C(=O)Nc2ccc(C(=O)O)cc2OCC(C)C)ccc1NC(=O)C(=O)O`, 99%. As to `COC(=O)c1ccc(NC(=O)c2ccc([N+](=O)[O-])c(OCc3ccccc3)c2)c(OCC(C)C)c1`, the Activity at c-Myc/Max [1] is 75%.

For the molecule `COC(=O)c1ccc(NC(=O)c2ccc([N+](=O)[O-])c(OC3Cc4ccccc4C3)c2)c(OCC(C)C)c1`, the Activity at c-Myc/Max [1] is 90%. On to `COC(=O)c1ccc(NC(=O)c2ccc([N+](=O)[O-])c(OCc3cccc4ccccc34)c2)c(OCc2ccccc2)c1`, for which the Activity on c-Myc/Max [1] amounted to 88%. As to `CC(C)COc1cc(C(=O)Nc2ccc(C(=O)O)cc2OCC(C)C)ccc1N`, the Activity on c-Myc/Max [1] is 105%. On to `COC(=O)c1ccc(NC(=O)c2ccc([N+](=O)[O-])c(OC(C)C)c2)c(OCc2ccccc2)c1`, for which the Activity at c-Myc/Max [1] came to 73%. For the molecule `CC(C)COc1cc(C(=O)Nc2ccc(C(=O)O)cc2OCC(C)C)ccc1NC(=O)COCC(=O)O`, the Activity on c-Myc/Max [1] was 89%. For `CC(C)COc1cc(C(=O)O)ccc1NC(=O)c1ccc([N+](=O)[O-])c(OC2Cc3ccccc3C2)c1`, on c-Myc/Max [1], the Activity stood at 65%. Regarding `COC(=O)c1ccc(NC(=O)c2ccc([N+](=O)[O-])c(OCC(C)C)c2)c(OCC(C)C)c1`, the Activity at c-Myc/Max [1] was found to be 112%. For the molecule `COc1cc(C(=O)O)ccc1NC(=O)c1ccc([N+](=O)[O-])c(OC)c1`, the Activity on c-Myc/Max [1] is 94%.

Regarding `CC(C)COc1nc(C(=O)O)ccc1NC(=O)c1ccc([N+](=O)[O-])c(OCC(C)C)n1`, the pIC50 on c-Myc/Max [2] is 4.62; in the test with Daudi, 4.95; in [3], 4.52. The Activity on c-Myc/Max [1] was found to be 0%. In the case of `CC(C)COc1cc(C(=O)O)ccc1NC(=O)c1ccc([N+](=O)[O-])c(OCc2ccccc2)c1`, the pIC50 at c-Myc/Max [2] was 4.37; in the test on Daudi, 4.59.

Values taken from ChEMBL document CHEMBL3425495, “Perturbation of the c-Myc-Max protein-protein interaction via synthetic α-helix mimetics” (J Med Chem, 2015).
